17 compounds from ChEMBL document CHEMBL1123220, “Structure-activity studies of 16-methoxy-16-methyl prostaglandins” (1986) can be followed below.

For test [1], the system named is Rattus norvegicus. In words: Compound was evaluated for antisecretion activity using stomach perfusion test in the anesthetized rat (ig administration). Format: functional. To be noted: for ED50: Rattus norvegicus, Stomach, po, read-out: ID50 (the source's name).
The next test has as its system Mus musculus. Put plainly: Compound was evaluated for diarrheal effect in mice (po administration). The class given is functional. In short, it runs like this: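 Mice fasted 24 h, then given logarithmically graded oral doses of 100–4000 μg/kg. Animals caged singly on blotting paper for 1 h, and stool dampness spots scored on a 0–4 scale. ED50 calculated by the Miller–Tainter method.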

Test [2] concerns Cricetinae gen. sp. In words: Antifertility activity was determined in hamsters (two to six dose levels, 6-18 animals per group) treated subcutaneously (sc) from day 4 to day 6 of gestation. Format: functional, Mesocricetus auratus. In short, it runs like this:
(§1)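 Syrian Golden hamsters dosed sc on three consecutive days, gestation days 4 to 6. Two to six dose levels, 6–18 animals per group. Animals killed on day 10 of gestation, and implantation sites and live fetuses counted.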

In test [3] the test system is Rattus norvegicus. Put plainly: Compound was evaluated for antisecretion activity using stomach perfusion test in the anesthetized rat (iv administration). The class given is functional. The following applies: read-out: ID50 (the source's name).
The nature of test [4]: Ratio of ED50 for diarrhea to ID50 (antisecretory activity). Format: functional.
For test [5], the system named is Cricetinae gen. sp. Put plainly: (§2) Antifertility activity was determined in hamsters (two to six dose levels, 6-18 animals per group) treated subcutaneously (sc) from day 4 to day 6 of gestation. Format: functional, Mesocricetus auratus. In short, it runs like this: as §1
For test [6], the system named is Rattus norvegicus. Put plainly: Compound was evaluated for antisecretion activity using stomach perfusion test in the anesthetized rat (iv administration) in experiment 1. The class given is functional. The following applies: read-out: ID50 (the source's name). In short, it runs like this:
(§3)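 Stomach perfusion in anesthetized rats. Gastric hypersecretion driven by continuous iv histamine infusion at 1.5 mg/kg per hour. Compound given iv. ID50 read from a plot of response, as percent of control, against log dose.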

Test [7] concerns Rattus norvegicus. In words: Compound was evaluated for antisecretion activity using stomach perfusion test in the anesthetized rat (iv administration) in experiment 2. Format: functional. The following applies: read-out: ID50 (the source's name). The procedure, abridged: as §3
Test [8] has as its system Rattus norvegicus. In words: Compound was evaluated for antisecretion activity using stomach perfusion test in the anesthetized rat (iv administration); At the dose of 500 ug/kg, some animals died. The class given is functional. To be noted: read-out: ID50 (the source's name).
The subject of test [9] is Cricetinae gen. sp. The description is as §2. The class given is functional, Cricetulus griseus. The procedure, abridged:
as §1

Where [10] appears, read: Mus musculus, po, read-out: ED50.

In the case of `CCCCC(OC)[C@H](O)/C=C/C1[C@H](O)CC(=O)[C@@H]1CCCCCCC(=O)O` (some centres not stated), the ED50 in the test with Rattus norvegicus [1] was > 0.1 mg/kg.
Take `CCCC[C@](C)(OC)[C@H](O)/C=C/C1[C@H](O)CC(=O)[C@@H]1C/C=C\CCCC(=O)OC` (some centres not stated): the ED50 in the test with Mus musculus (setting [10]) is 0.479 mg/kg; in the test with Cricetinae gen. sp. [2] it was > 1 mg/kg; in the test on Rattus norvegicus [3], 0.5 mg/kg.
Regarding `CCCC[C@@](C)(OC)[C@H](O)/C=C/C1[C@H](O)CC(=O)[C@@H]1C/C=C\CCCC(=O)OC` (some centres not stated), the ED50 in the test on Mus musculus (setting [10]) is 0.757 mg/kg; with Cricetinae gen. sp. [2], > 1 mg/kg; in the test with Rattus norvegicus [3], 0.0072 mg/kg. For the same compound, the Ratio in test [4] came to 105.
`CCCC[C@@H](OC)[C@H](O)/C=C/C1[C@H](O)CC(=O)[C@@H]1C/C=C\CCCC(=O)O` (some centres not stated): the ED50 in the test with Rattus norvegicus [3] was > 0.05 mg/kg.
Consider `CCCC[C@@](C)(OC)[C@H](O)/C=C/C1[C@H](O)C[C@H](O)[C@@H]1C/C=C\CCCC(=O)OC` (some centres not stated), for which the ED50 in the test on Mus musculus (setting [10]) amounted to 0.888 mg/kg; with Cricetinae gen. sp. [5], 0.6 mg/kg; in the test with Rattus norvegicus [3], 1.5 mg/kg.
With `CCCC[C@](C)(OC)[C@@H](O)/C=C/C1[C@H](O)CC(=O)[C@@H]1CCCCCCC(=O)OC` (stereo in doubt; form 1), the ED50 in the test on Mus musculus was >4 mg/kg; in the test on Cricetinae gen. sp. [2], > 2.5 mg/kg; with Rattus norvegicus [3], > 3 mg/kg.
With `CCCC[C@](C)(OC)[C@@H](O)/C=C/C1[C@H](O)CC(=O)[C@@H]1C/C=C\CCCC(=O)OC` (some centres not stated), the values for the ED50 in the test on Mus musculus (setting [10]), with Cricetinae gen. sp. [2] and with Rattus norvegicus [3] were 0.912 mg/kg, > 1 mg/kg and 1.5 mg/kg, respectively.
For the compound `CCCC[C@@](C)(OC)[C@@H](O)/C=C/C1[C@H](O)CC(=O)[C@@H]1C/C=C\CCCC(=O)OC` (some centres not stated), the ED50 with Cricetinae gen. sp. [2] is > 1 mg/kg.
On to `CCCC[C@](C)(OC)[C@H](O)/C=C/C1[C@H](O)C[C@H](O)[C@@H]1C/C=C\CCCC(=O)OC` (some centres not stated), for which the ED50 was 1.81 mg/kg with Mus musculus (setting [10]), 1.5 mg/kg in the test with Cricetinae gen. sp. [5] and > 2 mg/kg in the test with Rattus norvegicus [3].
Consider `CCCC[C@@](C)(OC)[C@H](O)/C=C/C1[C@H](O)CC(=O)[C@@H]1CCCCCCC(=O)OC` (some centres not stated), for which the ED50 in the test on Mus musculus (setting [10]) is 1.35 mg/kg; in the test on Cricetinae gen. sp. [2] it was > 2.5 mg/kg; with Rattus norvegicus [1], 0.015 mg/kg; in the test on Rattus norvegicus [3] it was 0.0045 mg/kg. Further, the ID50 in the test on Rattus norvegicus [1] came to 0.015 mg/kg. For the same compound, the Ratio in test [4] came out at 300.
Take `CCCCC[C@H](O)/C=C/[C@H]1[C@H](O)CC(=O)[C@@H]1CCCCCCC(=O)O` [ALPROSTADIL]: the results for the ED50 in the test on Mus musculus (setting [10]), in the test on Cricetinae gen. sp. [5] and in the test on Rattus norvegicus [3] were 1.02 mg/kg, 1.8 mg/kg and 0.0285 mg/kg, respectively. In addition, the Ratio in test [4] turned out to be 36.
For `CCCC[C@@](C)(OC)[C@@H](O)/C=C/C1[C@H](O)C[C@H](O)[C@@H]1C/C=C\CCCC(=O)OC` (some centres not stated), the ED50 in the test with Mus musculus (setting [10]) is > 4 mg/kg; in the test on Cricetinae gen. sp. [5], > 4 mg/kg; in the test with Rattus norvegicus [3] it was > 2 mg/kg.
In the case of `CCCC[C@](C)(OC)[C@@H](O)/C=C/C1[C@H](O)CC(=O)[C@@H]1CCCCCCC(=O)OC` (stereo in doubt; form 2), the ED50 was determined as 0.774 mg/kg with Mus musculus, 0.1 mg/kg in the test on Rattus norvegicus [6] and 0.3 mg/kg with Rattus norvegicus [7].
For `CCCCC[C@H](O)/C=C/[C@H]1[C@H](O)CC(=O)[C@@H]1C/C=C\CCCC(=O)O` [DINOPROSTONE], the ED50 was 1.5 mg/kg in the test with Mus musculus (setting [10]), > 0.1 mg/kg in the test with Rattus norvegicus [1], 0.7 mg/kg with Cricetinae gen. sp. [5] and 0.026 mg/kg in the test on Rattus norvegicus [3]. Besides, the Ratio in test [4] was found to be 58.
Consider `CCCC[C@](C)(OC)[C@@H](O)/C=C/C1[C@H](O)C[C@H](O)[C@@H]1C/C=C\CCCC(=O)OC` (some centres not stated), for which the ED50 in the test on Mus musculus (setting [10]), in the test with Cricetinae gen. sp. [5] and in the test on Rattus norvegicus [3] was > 4 mg/kg in each case.
For `CCCC[C@@](C)(OC)[C@@H](O)/C=C/C1[C@H](O)CC(=O)[C@@H]1CCCCCCC(=O)OC` (some centres not stated), the values for the ED50 in the test with Mus musculus (setting [10]), in the test on Cricetinae gen. sp. [2] and in the test with Rattus norvegicus [3] were > 4 mg/kg, > 2.5 mg/kg and > 1 mg/kg, respectively.
As for `CCCCC[C@H](O)/C=C/[C@@H]1[C@@H](C/C=C\CCCC(=O)O)[C@@H](O)C[C@H]1O` [DINOPROST], the ED50 was > 0.3 mg/kg in the test with Rattus norvegicus [8], 0.57 mg/kg with Mus musculus (setting [10]) and 0.06 mg/kg with Cricetinae gen. sp. [9].
